Data published in ChEMBL document CHEMBL1135657, “Novel dual inhibitors of AChE and MAO derived from hydroxy aminoindan and phenethylamine as potential treatment for Alzheimer's disease” (J Med Chem, 2002).

What was measured:
Acetylcholinesterase [1] = target: T1, Acetylcholinesterase (Homo sapiens, UniProt P22303)
[2] = target: T2, Amine oxidase [flavin-containing] B (Rattus norvegicus, UniProt P19643); test: In vitro inhibitory concentration against Monoamine oxidase B of rat brain homogenates; format: tissue-based
T2 sequence (P19643 whole entry): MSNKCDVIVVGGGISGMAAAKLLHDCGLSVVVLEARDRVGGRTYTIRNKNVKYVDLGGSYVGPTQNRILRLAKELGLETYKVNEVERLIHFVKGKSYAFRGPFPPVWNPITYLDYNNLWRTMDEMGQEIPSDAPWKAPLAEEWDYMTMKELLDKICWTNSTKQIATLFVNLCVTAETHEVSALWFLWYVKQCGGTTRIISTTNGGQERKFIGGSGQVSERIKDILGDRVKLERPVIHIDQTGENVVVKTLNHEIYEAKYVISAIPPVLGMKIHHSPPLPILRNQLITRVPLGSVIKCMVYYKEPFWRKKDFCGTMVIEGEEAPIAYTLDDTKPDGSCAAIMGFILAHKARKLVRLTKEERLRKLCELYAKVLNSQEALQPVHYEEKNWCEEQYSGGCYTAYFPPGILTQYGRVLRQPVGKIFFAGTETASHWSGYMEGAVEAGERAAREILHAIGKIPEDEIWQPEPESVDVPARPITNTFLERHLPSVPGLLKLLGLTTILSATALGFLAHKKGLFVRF

Acetylcholinesterase [3] = target: T1, Acetylcholinesterase; test: In vitro inhibitory concentration against purified Acetylcholinesterase of human erythrocytes; value ranges from 0.025-0.027
Butyrylcholinesterase [4] = target: T3, Butyrylcholinesterase (Equus caballus, UniProt Q9N1N9); test: In vitro inhibitory concentration against Butyrylcholinesterase of horse serum; value ranges from 0.038-0.064
T3 sequence (Q9N1N9 whole entry): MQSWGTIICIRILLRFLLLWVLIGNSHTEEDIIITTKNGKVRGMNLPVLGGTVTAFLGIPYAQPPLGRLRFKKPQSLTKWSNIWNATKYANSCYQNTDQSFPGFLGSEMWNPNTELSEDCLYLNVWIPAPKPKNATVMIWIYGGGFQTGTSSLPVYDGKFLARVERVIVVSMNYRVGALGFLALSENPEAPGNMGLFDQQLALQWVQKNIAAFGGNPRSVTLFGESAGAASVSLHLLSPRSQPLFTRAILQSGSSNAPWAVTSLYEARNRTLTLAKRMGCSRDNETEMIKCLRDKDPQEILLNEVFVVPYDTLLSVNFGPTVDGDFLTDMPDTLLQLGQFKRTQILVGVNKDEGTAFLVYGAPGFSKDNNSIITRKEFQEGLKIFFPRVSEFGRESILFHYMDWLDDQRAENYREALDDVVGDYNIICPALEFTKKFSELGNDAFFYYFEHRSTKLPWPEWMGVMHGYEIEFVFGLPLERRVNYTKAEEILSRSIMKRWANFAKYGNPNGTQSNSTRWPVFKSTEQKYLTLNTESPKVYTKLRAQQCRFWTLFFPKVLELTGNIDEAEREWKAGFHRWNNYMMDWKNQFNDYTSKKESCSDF
Method in brief: (§1)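 Ellman assay followed, with 200 µM butyrylthiocholine as substrate. Runs were in triplicate with four-point dose-response curves. IC50 and fiducial limits came from log concentration versus % inhibition.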

[5] = target: T4, Amine oxidase [flavin-containing] A (Rattus norvegicus, UniProt P21396); test: In vitro inhibitory concentration against Monoamine oxidase A of rat brain homogenates; value ranges from 5.6-11.1; format: tissue-based
T4 sequence (P21396 whole entry): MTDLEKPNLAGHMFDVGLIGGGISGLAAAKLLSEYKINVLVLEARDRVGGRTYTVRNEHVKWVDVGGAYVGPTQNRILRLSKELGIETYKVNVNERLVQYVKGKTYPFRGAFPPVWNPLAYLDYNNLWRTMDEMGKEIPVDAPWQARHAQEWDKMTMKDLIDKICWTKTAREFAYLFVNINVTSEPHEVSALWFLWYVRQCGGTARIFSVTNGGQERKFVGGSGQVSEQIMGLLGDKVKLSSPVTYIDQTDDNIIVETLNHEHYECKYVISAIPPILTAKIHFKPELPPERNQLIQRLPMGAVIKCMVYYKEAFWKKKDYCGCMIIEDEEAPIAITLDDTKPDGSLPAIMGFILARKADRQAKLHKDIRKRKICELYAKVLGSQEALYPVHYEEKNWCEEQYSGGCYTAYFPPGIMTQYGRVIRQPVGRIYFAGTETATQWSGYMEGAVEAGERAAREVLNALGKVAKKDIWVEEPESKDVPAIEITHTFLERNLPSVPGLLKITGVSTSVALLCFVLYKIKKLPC

Acetylcholinesterase [6] = target: T1, Acetylcholinesterase; test: In vitro inhibitory concentration against purified Acetylcholinesterase of human erythrocytes; value ranges from 0.79-0.93
[7] = target: T2, Amine oxidase [flavin-containing] B; test: In vitro inhibitory concentration against Monoamine oxidase B of rat brain homogenates; value ranges from 1.5-5.2; format: tissue-based
[8] = target: T4, Amine oxidase [flavin-containing] A; test: In vitro inhibitory concentration against Monoamine oxidase A of rat brain homogenates; value ranges from 0.1-0.9; format: tissue-based
Acetylcholinesterase [9] = target: T1, Acetylcholinesterase; test: In vitro inhibitory concentration against purified Acetylcholinesterase of human erythrocytes; value ranges from 8.99-49.4
[10] = target: T4, Amine oxidase [flavin-containing] A; test: biochemical; format: tissue-based, Brain
Butyrylcholinesterase [11] = target: T3, Butyrylcholinesterase; test: In vitro inhibitory concentration against Butyrylcholinesterase of horse serum; value ranges from 0.76-4.2
Method in brief: as §1

Acetylcholinesterase [12] = target: T1, Acetylcholinesterase; test: In vitro inhibitory concentration against purified Acetylcholinesterase of human erythrocytes; value ranges from 252-806
Butyrylcholinesterase [13] = target: T3, Butyrylcholinesterase; test: In vitro inhibitory concentration against Butyrylcholinesterase of horse serum; value ranges from 10.7-43.7
Method in brief: as §1

Acetylcholinesterase [14] = target: T1, Acetylcholinesterase; test: In vitro inhibitory concentration against purified Acetylcholinesterase of human erythrocytes; value ranges from 0.12-0.41
[15] = target: T4, Amine oxidase [flavin-containing] A; test: In vitro inhibitory concentration against Monoamine oxidase A of rat brain homogenates; value ranges from 9-52; format: tissue-based
Acetylcholinesterase [16] = target: T1, Acetylcholinesterase; test: In vitro inhibitory concentration against purified Acetylcholinesterase of human erythrocytes
Butyrylcholinesterase [17] = target: T3, Butyrylcholinesterase; test: In vitro inhibitory concentration against Butyrylcholinesterase of horse serum; value ranges from 0.21-1.26
Method in brief: as §1

[18] = target: T4, Amine oxidase [flavin-containing] A; test: In vitro inhibitory concentration against Monoamine oxidase A of rat brain homogenates; value ranges from 2-8; format: tissue-based
[19] = target: T2, Amine oxidase [flavin-containing] B; test: In vitro inhibitory concentration against Monoamine oxidase B of rat brain homogenates; value ranges from 22-530; format: tissue-based
[20] = target: T4, Amine oxidase [flavin-containing] A; test: In vitro inhibitory concentration against Monoamine oxidase A of rat brain homogenates; value ranges from 14-340; format: tissue-based
Acetylcholinesterase [21] = target: T1, Acetylcholinesterase; test: In vitro inhibitory concentration against purified Acetylcholinesterase of human erythrocytes; value ranges from 13.6-27.3
Butyrylcholinesterase [22] = target: T3, Butyrylcholinesterase; test: In vitro inhibitory concentration against Butyrylcholinesterase of horse serum; value ranges from 1.19-8.56
Method in brief: as §1

[23] = target: T2, Amine oxidase [flavin-containing] B; test: In vitro inhibitory concentration against Monoamine oxidase B of rat brain homogenates; value ranges from 0.08-0.38; format: tissue-based
Method in brief: (§2)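 Rat brain homogenate (in 0.3 M sucrose) as enzyme source; compounds diluted 10⁻²M to 10⁻⁹M in 0.05 M phosphate buffer with 0.15 μM clorgyline; preincubated 60 min at 37 °C, then 10 μM ¹⁴C-phenylethylamine added for 20 min more; stopped with citric acid; metabolites extracted into toluene/ethyl acetate, scintillation counted; activity as % of control, tranylcypromine blank.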

[24] = target: T4, Amine oxidase [flavin-containing] A; test: In vitro inhibitory concentration against Monoamine oxidase A of rat brain homogenates; value ranges from 12.1-17.6; format: tissue-based
Acetylcholinesterase [25] = target: T1, Acetylcholinesterase; test: In vitro inhibitory concentration against purified Acetylcholinesterase of human erythrocytes; value ranges from 12.6-74.0
Butyrylcholinesterase [26] = target: T3, Butyrylcholinesterase; test: In vitro inhibitory concentration against Butyrylcholinesterase of horse serum; value ranges from 0.90-0.95
Method in brief: as §1

[27] = target: T2, Amine oxidase [flavin-containing] B; test: In vitro inhibitory concentration against Monoamine oxidase B of rat brain homogenates; value ranges from 9.5-17.2
[28] = target: T4, Amine oxidase [flavin-containing] A; test: In vitro inhibitory concentration against Monoamine oxidase A of rat brain homogenates; value ranges from 1.8-2.5; format: tissue-based
Butyrylcholinesterase [29] = target: T3, Butyrylcholinesterase; test: In vitro inhibitory concentration against Butyrylcholinesterase of horse serum; value ranges from 0.34-1.03
Method in brief: as §1

[30] = target: T4, Amine oxidase [flavin-containing] A; test: In vitro inhibitory concentration against Monoamine oxidase A of rat brain homogenates; value ranges from 30-230; format: tissue-based
[31] = Pseudo-first order rate constant for carbamoylation of ACHE at 10 (uM) concentration; format: ADME
Method in brief: (§3)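 Human erythrocyte AChE, Ellman method with 200 µM […] substrate, 0.1 M phosphate buffer pH 7.4, 37 °C. Progressive inhibition followed at 4–5 inhibitor concentrations. Pseudo-first-order carbamylation rate constants k_obs (min⁻¹) derived as per Bar-On et al. and reported ±SEM. Apparent bimolecular rate constant k_i calculated from these.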

[32] = Pseudo-first order rate constant for carbamoylation of ACHE at 2.5(uM) concentration; format: ADME
Method in brief: as §3

[33] = Pseudo-first order rate constant for carbamoylation of ACHE at 20 (uM) concentration; format: ADME
Method in brief: as §3

[34] = Pseudo-first order rate constant for carbamoylation of ACHE at 40 (uM) concentration; format: ADME
Method in brief: as §3

[35] = Pseudo-first order rate constant for carbamoylation of ACHE at 5 (uM) concentration; format: ADME
Method in brief: as §3

[36] = Bimolecular rate constant for carbamoylation of ACHE; format: ADME
Method in brief: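 Human erythrocyte AChE preincubated with inhibitor at 37 °C in 0.1 M phosphate buffer, pH 7.4, under Ellman conditions with 200 µM […]. Pseudo-first-order rate constants (k_obs) for progressive inhibition were obtained at 4-5 inhibitor concentrations. The apparent bimolecular carbamylation constant k_i was calculated from these.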

[37] = Pseudo-first order rate constant for carbamoylation of ACHE at 50 (uM) concentration; format: ADME
Method in brief: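 Human erythrocyte AChE, same Ellman conditions: 200 µM […], 60 min preincubation at 37 °C, 0.1 M phosphate pH 7.4. Progressive inhibition followed at 4-5 inhibitor concentrations. Pseudo-first-order k_obs (min⁻¹) derived per concentration; apparent bimolecular carbamylation constant k_i calculated from these.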

Acetylcholinesterase [38] = target: T1, Acetylcholinesterase; test: In vitro inhibitory concentration against purified Acetylcholinesterase of human erythrocytes; value ranges from 2.36-4.22
Butyrylcholinesterase [39] = target: T3, Butyrylcholinesterase; test: In vitro inhibitory concentration against Butyrylcholinesterase of horse serum; value ranges from 0.64-0.89
[40] = target: T4, Amine oxidase [flavin-containing] A; test: In vitro inhibitory concentration against Monoamine oxidase A of rat brain homogenates; value ranges from 8-43; format: tissue-based
[41] = target: T2, Amine oxidase [flavin-containing] B; test: In vitro inhibitory concentration against Monoamine oxidase B of rat brain homogenates; value ranges from 0.8-2.9; format: tissue-based
Acetylcholinesterase [42] = target: T1, Acetylcholinesterase; test: In vitro inhibitory concentration against purified Acetylcholinesterase of human erythrocytes; value ranges from 3.69-33.1
Butyrylcholinesterase [43] = target: T3, Butyrylcholinesterase; test: In vitro inhibitory concentration against Butyrylcholinesterase of horse serum; value ranges from 0.45-1.08
Method in brief: as §1

[44] = target: T2, Amine oxidase [flavin-containing] B; test: In vitro inhibitory concentration against Monoamine oxidase B of rat brain homogenates; value ranges from 0.11-0.57; format: tissue-based
Method in brief: as §2

[45] = target: T4, Amine oxidase [flavin-containing] A; test: In vitro inhibitory concentration against Monoamine oxidase A of rat brain homogenates; value ranges from 0.8-3.7; format: tissue-based

T1 sequence (P22303 whole entry): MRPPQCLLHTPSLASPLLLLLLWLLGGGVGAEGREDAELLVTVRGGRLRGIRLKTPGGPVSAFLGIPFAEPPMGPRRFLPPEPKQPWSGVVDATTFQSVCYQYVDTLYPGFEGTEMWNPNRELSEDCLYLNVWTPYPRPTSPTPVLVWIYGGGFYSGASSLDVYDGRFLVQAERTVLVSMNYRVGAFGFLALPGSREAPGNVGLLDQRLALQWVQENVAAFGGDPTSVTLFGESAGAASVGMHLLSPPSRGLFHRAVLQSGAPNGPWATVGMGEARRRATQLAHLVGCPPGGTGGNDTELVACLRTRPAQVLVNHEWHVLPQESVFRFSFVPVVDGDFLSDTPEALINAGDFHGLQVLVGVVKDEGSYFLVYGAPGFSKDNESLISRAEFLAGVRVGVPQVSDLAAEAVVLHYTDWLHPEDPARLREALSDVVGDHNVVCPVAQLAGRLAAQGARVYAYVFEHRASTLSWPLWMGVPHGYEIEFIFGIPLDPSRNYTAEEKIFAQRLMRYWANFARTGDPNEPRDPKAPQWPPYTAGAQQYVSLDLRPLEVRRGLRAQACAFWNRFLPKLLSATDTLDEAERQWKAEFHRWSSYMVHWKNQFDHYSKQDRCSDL

Compound: CCN(C)C(=O)Oc1cccc2c1C(N)CC2 (stereo not drawn)
- IC50 (Acetylcholinesterase [1]): 10.5 µM
- IC50 [2]: > 1000 µM

Compound: CCN(C)C(=O)Oc1cccc2c1CCC2N (stereo not drawn)
- IC50 (Acetylcholinesterase [3]): 0.026 µM
- IC50 (Butyrylcholinesterase [4]): 0.054 µM
- IC50 [2]: > 1000 µM
- IC50 [5]: 7.9 µM

Compound: C#CCN(C)CCc1cccc(OC(=O)N(C)C)c1
- IC50 (Acetylcholinesterase [6]): 0.85 µM
- IC50 [7]: 2.8 µM
- IC50 [8]: 0.3 µM

Compound: CCN(C)C(=O)Oc1ccc2c(c1)C(N)CC2 (stereo not drawn)
- IC50 (Acetylcholinesterase [9]): 19 µM
- IC50 [2]: > 1000 µM
- IC50 [10]: 12.9 µM
- IC50 (Butyrylcholinesterase [11]): 1.9 µM

Compound: C#CCN(C)C1CCc2cccc(OC(=O)N(C)CC)c21 (stereo not drawn)
- IC50 (Acetylcholinesterase [12]): 439 µM
- IC50 (Butyrylcholinesterase [13]): 20 µM

Compound: CNCCc1cccc(OC(=O)N(C)C)c1
- IC50 (Acetylcholinesterase [14]): 0.28 µM
- IC50 [2]: > 1000 µM
- IC50 [15]: 22 µM

Compound: C#CCN(C)[C@@H]1CCc2ccc(OC(=O)N(C)CC)cc21
- IC50 (Acetylcholinesterase [16]): 1200 µM
- IC50 (Butyrylcholinesterase [17]): 0.55 µM
- IC50 [18]: 4 µM

Compound: C#CCNCCc1cccc(O)c1
- IC50 [19]: 107 µM
- IC50 [20]: 67 µM

Compound: C#CCNC(C)Cc1cccc(OC(=O)N(C)CCC)c1 (stereo not drawn)
- IC50 (Acetylcholinesterase [21]): 19.1 µM
- IC50 (Butyrylcholinesterase [22]): 2.07 µM
- IC50 [23]: 0.17 µM
- IC50 [24]: 14.6 µM

Compound: C#CCNC(C)Cc1cccc(OC(=O)N(C)CC)c1 (stereo not drawn)
- IC50 (Acetylcholinesterase [25]): 33.9 µM
- IC50 (Butyrylcholinesterase [26]): 0.93 µM
- IC50 [27]: 12.8 µM
- IC50 [28]: 2.1 µM

Compound: CN(C)C(=O)Oc1ccc2c(c1)C(N)CC2 (stereo not drawn)
- IC50 (Butyrylcholinesterase [29]): 0.63 µM
- IC50 [30]: 80 µM

Compound: C#CCN(C)C(C)Cc1cccc(OC(=O)N(C)CCCCCC)c1 (stereo not drawn)
- K obs [31]: 23 min⁻¹
- K obs [32]: 14 min⁻¹
- K obs [33]: 30 min⁻¹
- K obs [34]: 55 min⁻¹
- K obs [35]: 15 min⁻¹
- Bimolecular carbamoylation rate constant (ki) [36]: 17.25 M⁻¹ s⁻¹
- K obs [37]: 63 min⁻¹
- IC50 (Acetylcholinesterase [38]): 3.06 µM
- IC50 (Butyrylcholinesterase [39]): 0.72 µM
- IC50 [40]: 20 µM
- IC50 [41]: 1.5 µM

Compound: C#CCN(C)C(C)Cc1cccc(OC(=O)N(C)C2CCCCC2)c1 (stereo not drawn)
- IC50 (Acetylcholinesterase [42]): 8.67 µM
- IC50 (Butyrylcholinesterase [43]): 0.67 µM
- IC50 [44]: 0.24 µM
- IC50 [45]: 1.7 µM
